Experimental data taken from ChEMBL document CHEMBL3259751, “A rational design strategy of the novel topoisomerase II inhibitors for the synthesis of the 4-O-(2-pyrazinecarboxylic)-4'-demethylepipodophyllotoxin with antitumor activity by diminishing the relaxation reaction of topoisomerase II-DNA decatenation” (Bioorg Med Chem, 2014).
pIC50: −log10 of the molar value. Activity calls are given as the source filed them. The calls are words filed in the database; no cut-off is given here.

Key:
HepG2 [1] = assay: Cytotoxicity against human HepG2 cells after 48 hrs by MTT assay; format: functional, cell-based; settings: for pIC50: HepG2, 48 h
Summary of the method: (§1)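 Cells seeded at 3500–13,000 per well. A549, HeLa and HepG2 were grown in DMEM and BGC-823 in RPMI 1640, each with 10% CS plus penicillin/streptomycin, at 37 °C and 5% CO₂. Drug exposure lasted 2 days, followed by MTT readout at A₄₉₂, with untreated controls at 0.6–0.8. IC50 was the concentration cutting absorbance by 50%, interpolated by sigmoidal nonlinear regression. Run in triplicate.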

HeLa [2] = assay: Cytotoxicity against human HeLa cells after 48 hrs by MTT assay; format: functional, cell-based; summary of the method: as §1
A549 [3] = assay: Cytotoxicity against human A549 cells after 48 hrs by MTT assay; format: functional, cell-based; settings: for pIC50: A549, 48 h; summary of the method: as §1
[4] = (§2) Cytotoxicity against human BGC823 cells after 48 hrs by MTT assay; format: functional, cell-based; settings: BGC-823, 48 h; summary of the method: as §1
[5] = Cytotoxicity against human HL-7702 cells after 48 hrs by MTT assay; format: cell-based, L02; settings: for pIC50: Homo sapiens, L02, 48 h; for Activity: human, l02, 48 h
[6] = Cytotoxicity against human HL-7702 cells after 48 hrs by MTT assay relative to etoposide; format: functional, L02
[7] = Octanol-water partition coefficient, log P of the compound; format: physicochemical
Summary of the method: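 Partitioning between 1-octanol and water. The compound concentration was measured in each phase, and logP was calculated as the log of the 1-octanol concentration over the water concentration. The water concentration was corrected by an index-error factor, Y = 2.555.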

HeLa [8] = assay: Selectivity ratio of etoposide IC50 to compound IC50 for human HeLa cells after 48 hrs by MTT assay; format: functional
A549 [9] = assay: Selectivity ratio of etoposide IC50 to compound IC50 for human A549 cells after 48 hrs by MTT assay; format: functional
HepG2 [10] = assay: Selectivity ratio of etoposide IC50 to compound IC50 for human HepG2 cells after 48 hrs by MTT assay; format: functional
BGC-823 [11] = assay: Selectivity ratio of etoposide IC50 to compound IC50 for human BGC823 cells after 48 hrs by MTT assay; format: functional
HeLa [12] = assay: Cell cycle arrest in human HeLa cells after 24 hrs by propidium iodide staining-based flow cytometry; format: functional
HeLa [13] = assay: Cell cycle arrest in human HeLa cells assessed as accumulation at G0/G1 phase at 0.5 uM after 24 hrs by propidium iodide staining-based flow cytometry (reference value: 37.26 %); format: functional
HeLa [14] = assay: Cell cycle arrest in human HeLa cells assessed as accumulation at G0/G1 phase at 1 uM after 24 hrs by propidium iodide staining-based flow cytometry (reference value: 37.26 %); format: functional
HeLa [15] = assay: Cell cycle arrest in human HeLa cells assessed as accumulation at G0/G1 phase at 5 uM after 24 hrs by propidium iodide staining-based flow cytometry (reference value: 37.26 %); format: functional
HeLa [16] = assay: Cell cycle arrest in human HeLa cells assessed as accumulation at G2/M phase at 0.5 uM after 24 hrs by propidium iodide staining-based flow cytometry (reference value: 5.29 %); format: functional
HeLa [17] = assay: Cell cycle arrest in human HeLa cells assessed as accumulation at G2/M phase at 1 uM after 24 hrs by propidium iodide staining-based flow cytometry (reference value: 5.29 %); format: functional
HeLa [18] = assay: Cell cycle arrest in human HeLa cells assessed as accumulation at G2/M phase at 5 uM after 24 hrs by propidium iodide staining-based flow cytometry (reference value: 5.29 %); format: functional
HeLa [19] = assay: Induction of apoptosis in human HeLa cells assessed as early apoptotic cells at 1 uM after 48 hrs by Annexin V/propidium iodide staining-based flow cytometry (reference value: 2.7 %); format: functional
HeLa [20] = assay: Induction of apoptosis in human HeLa cells assessed as early apoptotic cells at 5 uM after 48 hrs by Annexin V/propidium iodide staining-based flow cytometry (reference value: 2.7 %); format: functional
HeLa [21] = assay: Induction of apoptosis in human HeLa cells assessed as early apoptotic cells at 10 uM after 48 hrs by Annexin V/propidium iodide staining-based flow cytometry (reference value: 2.7 %); format: functional
HeLa [22] = assay: Induction of apoptosis in human HeLa cells assessed as late apoptotic cells at 1 uM after 48 hrs by Annexin V/propidium iodide staining-based flow cytometry (reference value: 2.3 %); format: functional
HeLa [23] = assay: Induction of apoptosis in human HeLa cells assessed as late apoptotic cells at 5 uM after 48 hrs by Annexin V/propidium iodide staining-based flow cytometry (reference value: 2.3 %); format: functional
HeLa [24] = assay: Induction of apoptosis in human HeLa cells assessed as late apoptotic cells at 10 uM after 48 hrs by Annexin V/propidium iodide staining-based flow cytometry (reference value: 2.3 %); format: functional
HeLa [25] = assay: Induction of apoptosis in human HeLa cells after 48 hrs by Annexin V/propidium iodide staining-based flow cytometry; format: functional, cell-based
[26] = molecular target: DNA topoisomerase 2-alpha (Homo sapiens) (UniProt P11388); assay: Inhibition of human DNA topoisomerase-2 using kDNA as substrate assessed as inhibition of DNA relaxation at 1 to 10 uM after 60 mins by agarose gel electrophoresis
[27] = Cytotoxicity against human BGC823 cells; format: functional, cell-based; settings: BGC-823; summary of the method: as §1
A549 [28] = assay: Cytotoxicity against human A549 cells; format: functional, cell-based; summary of the method: as §1
HepG2 [29] = assay: Cytotoxicity against human HepG2 cells; format: functional, cell-based; summary of the method: as §1
BGC-823 [30] = assay: as §2; format: functional, cell-based; summary of the method: as §1
BGC-823 [31] = assay: Selectivity ratio of etoposide IC50 to compound IC50 for human BGC823 cells; format: functional
A549 [32] = assay: Selectivity ratio of etoposide IC50 to compound IC50 for human A549 cells; format: functional
HepG2 [33] = assay: Selectivity ratio of etoposide IC50 to compound IC50 for human HepG2 cells; format: functional

Sequence of DNA topoisomerase 2-alpha (Homo sapiens) (P11388 whole entry): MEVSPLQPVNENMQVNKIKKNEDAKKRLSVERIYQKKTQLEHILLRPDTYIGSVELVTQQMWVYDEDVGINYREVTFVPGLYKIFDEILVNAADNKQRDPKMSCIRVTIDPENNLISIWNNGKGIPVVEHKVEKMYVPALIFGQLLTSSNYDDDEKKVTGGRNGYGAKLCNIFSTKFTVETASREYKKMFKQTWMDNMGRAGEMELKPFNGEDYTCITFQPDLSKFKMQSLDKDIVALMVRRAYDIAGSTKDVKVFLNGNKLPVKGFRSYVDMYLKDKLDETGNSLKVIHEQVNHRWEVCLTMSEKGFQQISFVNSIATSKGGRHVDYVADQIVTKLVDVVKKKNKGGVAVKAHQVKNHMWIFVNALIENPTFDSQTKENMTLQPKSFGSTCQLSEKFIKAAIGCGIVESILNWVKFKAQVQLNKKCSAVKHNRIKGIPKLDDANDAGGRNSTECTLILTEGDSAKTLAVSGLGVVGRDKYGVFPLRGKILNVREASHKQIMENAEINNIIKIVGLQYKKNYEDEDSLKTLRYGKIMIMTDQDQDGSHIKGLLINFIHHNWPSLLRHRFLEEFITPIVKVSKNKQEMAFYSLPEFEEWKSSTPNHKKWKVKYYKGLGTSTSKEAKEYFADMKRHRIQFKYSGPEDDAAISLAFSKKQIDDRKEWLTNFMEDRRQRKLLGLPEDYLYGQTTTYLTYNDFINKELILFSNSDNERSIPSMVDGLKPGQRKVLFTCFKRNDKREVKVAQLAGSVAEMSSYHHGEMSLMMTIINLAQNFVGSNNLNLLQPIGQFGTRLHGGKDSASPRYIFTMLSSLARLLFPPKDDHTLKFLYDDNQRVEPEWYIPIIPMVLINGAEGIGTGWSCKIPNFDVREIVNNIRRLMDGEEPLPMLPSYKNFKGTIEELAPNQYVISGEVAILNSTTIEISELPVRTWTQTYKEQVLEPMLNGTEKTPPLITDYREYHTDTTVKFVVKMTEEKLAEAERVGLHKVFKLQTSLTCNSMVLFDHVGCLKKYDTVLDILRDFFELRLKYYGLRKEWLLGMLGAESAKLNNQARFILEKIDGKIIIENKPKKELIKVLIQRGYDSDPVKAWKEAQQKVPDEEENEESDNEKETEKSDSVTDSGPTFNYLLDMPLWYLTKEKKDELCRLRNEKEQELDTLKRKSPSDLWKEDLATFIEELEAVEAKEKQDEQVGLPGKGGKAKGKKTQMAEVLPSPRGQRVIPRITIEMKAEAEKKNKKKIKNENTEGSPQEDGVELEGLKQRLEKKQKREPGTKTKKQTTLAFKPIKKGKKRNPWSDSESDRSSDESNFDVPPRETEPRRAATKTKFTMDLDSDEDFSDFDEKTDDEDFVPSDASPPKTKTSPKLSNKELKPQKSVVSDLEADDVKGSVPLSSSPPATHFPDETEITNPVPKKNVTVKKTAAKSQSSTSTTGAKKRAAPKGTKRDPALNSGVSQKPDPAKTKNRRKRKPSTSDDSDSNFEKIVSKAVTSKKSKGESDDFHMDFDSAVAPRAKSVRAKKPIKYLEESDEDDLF

Compound | pIC50 (HepG2 [1]) | pIC50 (HeLa [2]) | pIC50 (A549 [3]) | pIC50 [4] | pIC50 [5] | Activity [5] | Activity [6] [%] | logP [7] | further results
COc1cc([C@@H]2c3cc4c(cc3[C@@H](OC(=O)Cn3cnc5c3c(=O)n(C)c(=O)n5C)[C@H]3COC(=O)[C@H]23)OCO4)cc(OC)c1O | 5.10 | 6.19 | 5.16 | 5.70 | 4.42 | Dose-dependent effect | 54 | 0.43 | –
COc1cc([C@@H]2c3cc4c(cc3[C@@H](NC(=O)c3cc(O)c(O)c(O)c3)[C@H]3COC(=O)[C@H]23)OCO4)cc(OC)c1O | 4.56 | 4.65 | 4.47 | 4.62 | 4.83 | Dose-dependent effect | – | 0.29 | –
COc1cc([C@@H]2c3cc4c(cc3[C@@H](OC(=O)c3cnccn3)[C@H]3COC(=O)[C@H]23)OCO4)cc(OC)c1O | 5.92 | 6.22 | 5.42 | 5.38 | 4.28 | Dose-dependent effect | 114 | 0.33 | Ratio IC50 (HeLa [8]): 66; Ratio IC50 (A549 [9]): 16; Ratio IC50 (HepG2 [10]): 12; Ratio IC50 (BGC-823 [11]): 6; Activity (HeLa [12]): Dose-dependent effect; Activity (HeLa [13]): 39.65%; Activity (HeLa [14]): 5.49%; Activity (HeLa [15]): 4.01%; Activity (HeLa [16]): 19.88%; Activity (HeLa [17]): 60.96%; Activity (HeLa [18]): 66.85%; Activity (HeLa [19]): 4.2%; Activity (HeLa [20]): 10.3%; Activity (HeLa [21]): 10.8%; Activity (HeLa [22]): 7.2%; Activity (HeLa [23]): 30.1%; Activity (HeLa [24]): 45.5%; Activity (HeLa [25]): Dose-dependent effect; inhibition [26]: Active
COc1cc([C@@H]2c3cc4c(cc3[C@@H](OC(=O)c3ccc5ccccc5n3)[C@H]3COC(=O)[C@H]23)OCO4)cc(OC)c1O | 5.04 | 4.69 | 4.72 | 4.54 | 4.70 | Dose-dependent effect | – | 0.8 | –
COc1cc([C@@H]2c3cc4c(cc3[C@@H](OC(=O)c3cn(C5CC5)c5cc(Cl)c(F)cc5c3=O)[C@H]3COC(=O)[C@H]23)OCO4)cc(OC)c1O | 4.80 | 6.22 | 5.00 | 4.76 | 4.38 | Dose-dependent effect | 70 | 0.69 | –
COc1cc([C@@H]2c3cc4c(cc3[C@@H](O[C@@H]3O[C@@H]5CO[C@@H](C)O[C@H]5[C@H](O)[C@H]3O)[C@H]3COC(=O)[C@H]23)OCO4)cc(OC)c1O [ETOPOSIDE] | 4.81 | 4.23 | 4.17 | 4.51 | 4.61 | Dose-dependent effect | – | 0.52 | pIC50 [27]: 4.59; pIC50 (A549 [28]): 3.77; pIC50 (HepG2 [29]): 5.94; Activity (HepG2 [1]): Dose-dependent effect; Activity (HeLa [2]): Dose-dependent effect; Activity (A549 [3]): Dose-dependent effect; Activity (BGC-823 [30]): Dose-dependent effect; inhibition [26]: Active
COc1cc([C@@H]2c3cc4c(cc3[C@@H](Sc3nc[nH]n3)[C@H]3COC(=O)[C@H]23)OCO4)cc(OC)c1O | – | – | – | – | – | – | – | – | pIC50 [27]: 6.55; pIC50 (A549 [28]): 6.12; pIC50 (HepG2 [29]): 6.38; Ratio IC50 (BGC-823 [31]): 91; Ratio IC50 (A549 [32]): 221; Ratio IC50 (HepG2 [33]): 2.73
COc1cc([C@@H]2c3cc4c(cc3[C@@H](NC(=O)Cn3cnc5c3c(=O)n(C)c(=O)n5C)[C@H]3COC(=O)[C@H]23)OCO4)cc(OC)c1O | 5.63 | 5.50 | 5.14 | 5.23 | 4.29 | Dose-dependent effect | 106 | 0.56 | –
COc1cc([C@@H]2c3cc4c(cc3[C@@H](NC(=O)c3cnc(C)cn3)[C@H]3COC(=O)[C@H]23)OCO4)cc(OC)c1O | 5.17 | 4.79 | 4.73 | 5.46 | 4.68 | Dose-dependent effect | – | 0.59 | –
COc1cc([C@@H]2c3cc4c(cc3[C@@H](OC(=O)c3cnc(C)cn3)[C@H]3COC(=O)[C@H]23)OCO4)cc(OC)c1O | 4.85 | 5.02 | 4.98 | 5.82 | 4.73 | Dose-dependent effect | – | 0.38 | –
COc1cc([C@@H]2c3cc4c(cc3[C@@H](NC(=O)c3cnccn3)[C@H]3COC(=O)[C@H]23)OCO4)cc(OC)c1O | 5.18 | 4.96 | 4.78 | 4.84 | 4.27 | Dose-dependent effect | 117 | 0.43 | –
COc1cc([C@@H]2c3cc4c(cc3[C@@H](O)[C@H]3COC(=O)[C@H]23)OCO4)cc(OC)c1O [4'-DEMETHYLEPIPODOPHYLLOTOXIN] | 4.73 | 4.80 | 4.28 | 4.67 | 4.88 | Dose-dependent effect | – | 0.73 | Activity (HepG2 [1]): Dose-dependent effect; Activity (HeLa [2]): Dose-dependent effect; Activity (A549 [3]): Dose-dependent effect; Activity (BGC-823 [30]): Dose-dependent effect
